In brackets after ≈: the same amount, converted by molar mass.
What was measured:
[1] = Volume of distribution at steady state in rat at 5 mg/kg, iv; type: ADME, organism-based; set-up: dose 5 mg/kg, route intravenous; conditions: in vivo, read-out: Vdss
How it was run: (§1)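 Rat PK used a 5 mg/kg intravenous dose and a 20 mg/kg oral dose.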

[2] = Clearance in rat at 5 mg/kg, iv; type: ADME, organism-based; set-up: dose 5 mg/kg, route intravenous; conditions: in vivo
How it was run: (§2)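 Female CD rats received 5 mg/kg IV (20 mg/kg PO arm). Female CD1 mice received 5 mg/kg IV (10 mg/kg PO arm). Male and female beagles and male cynomolgus monkeys each received 1 mg/kg IV (2 mg/kg PO arm). Clearance and half-life were derived from plasma concentration–time profiles after the IV dose.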

[3] = AUC in rat at 20 mg/kg, po; type: ADME, organism-based; set-up: dose 20 mg/kg, route oral; conditions: plasma
How it was run: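 Female CD rats were dosed orally at 20 mg/kg, with a separate 5 mg/kg IV arm. Exposure (AUC) was taken from the plasma profile after the oral dose.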

[4] = Oral bioavailability in rat at 20 mg/kg; type: ADME, organism-based; conditions: in vivo; how it was run: as §1
[5] = Intrinsic clearance in rat liver microsomes; type: ADME, Microsome; conditions: read-out: CLH
[6] = Intrinsic clearance in human liver microsomes; type: ADME, Microsome; conditions: read-out: CLH
[7] = Solubility of the compound at pH 7; type: physicochemical; conditions: buffer
[8] = AUC in rat at 10 mg/kg, po; type: ADME, organism-based; set-up: dose 10 mg/kg, route oral; conditions: plasma
[9] = Oral bioavailability in rat at 10 mg/kg; type: ADME, organism-based; conditions: in vivo
How it was run: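 Rat PK used a 5 mg/kg intravenous dose and a 10 mg/kg oral dose.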

[10] = Apparent permeability from apical to basal side of human Caco2 cells; type: ADME, cell-based; conditions: Caco-2
[11] = Aqueous solubility of the compound; type: physicochemical
[12] = Apparent permeability from basal to apical side of human Caco2 cells; type: ADME, cell-based; conditions: Caco-2
[13] = Half life in beagle dog at 1 mg/kg, iv; type: ADME, organism-based, Canis lupus familiaris; set-up: dose 1 mg/kg, route intravenous; conditions: in vivo; how it was run: as §2
[14] = Clearance in beagle dog at 1 mg/kg, iv; type: ADME, organism-based, Canis lupus familiaris; set-up: dose 1 mg/kg, route intravenous; conditions: in vivo; how it was run: as §2
[15] = tested on: Plasma; assay: Plasma concentration in nu/nu mouse xenografted with human A2780 cells at 60 mg/kg, po; type: ADME, organism-based; set-up: dose 60 mg/kg, route oral; conditions: in vivo
How it was run: (§3)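 A2780 tumor-bearing mice were given oral doses (3, 10, 60 and 100 mg/kg were examined). Tumor AKT Ser473 phosphorylation and plasma exposure were measured, with the 10 h time point sampled.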

[16] = Volume of distribution at steady state in beagle dog at 1 mg/kg, iv; type: ADME, organism-based, Canis lupus familiaris; set-up: dose 1 mg/kg, route intravenous; conditions: in vivo, read-out: Vdss
How it was run: (§4)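 Male and female beagle dogs were dosed at 1 mg/kg IV and 2 mg/kg PO.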

[17] = tested on: Plasma; assay: Plasma concentration in nu/nu mouse xenografted with human A2780 cells at 100 mg/kg, po; type: ADME, organism-based; set-up: dose 100 mg/kg, route oral; conditions: in vivo; how it was run: as §3
[18] = Lipophilicity, log D at pH 7.4; type: physicochemical; conditions: buffer
[19] = Half life in CD rat at 5 mg/kg, iv; type: ADME, organism-based; set-up: dose 5 mg/kg, route intravenous; conditions: in vivo; how it was run: as §2
[20] = Drug uptake in tumor in nu/nu mouse xenografted with human A2780 cells at 100 mg/kg, po; type: ADME, organism-based, Neoplasm; set-up: dose 100 mg/kg, route oral; conditions: in vivo, read-out: Drug uptake
How it was run: (§5)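 A2780 tumor-bearing mice received a single oral dose. Tumors and plasma were sampled at 10 h. Tumor pAKT Ser473 was assessed for target modulation, and compound concentrations were measured in plasma and tumor.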

[21] = Clearance in CD1 mouse at 5 mg/kg, iv; type: ADME, organism-based; set-up: dose 5 mg/kg, route intravenous; conditions: in vivo; how it was run: as §2
[22] = Half life in CD1 mouse at 5 mg/kg, iv; type: ADME, organism-based; set-up: dose 5 mg/kg, route intravenous; conditions: in vivo; how it was run: as §2
[23] = Volume of distribution at steady state in CD rat at 5 mg/kg, iv; type: ADME, organism-based; set-up: dose 5 mg/kg, route intravenous; conditions: in vivo, read-out: Vdss
How it was run: (§6)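 Female CD rats were dosed at 5 mg/kg IV and 20 mg/kg PO.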

[24] = Oral bioavailability in CD rat at 20 mg/kg; type: ADME, organism-based; conditions: in vivo; how it was run: as §6
[25] = Clearance in cynomolgus monkey at 1 mg/kg, iv; type: ADME, organism-based, Macaca fascicularis; set-up: dose 1 mg/kg, route intravenous; conditions: in vivo; how it was run: as §2
[26] = Oral bioavailability in CD1 mouse at 10 mg/kg; type: ADME, organism-based; conditions: in vivo
How it was run: (§7)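 Female CD1 mice were dosed at 5 mg/kg IV and 10 mg/kg PO.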

[27] = Oral bioavailability in beagle dog at 2 mg/kg; type: ADME, organism-based, Canis lupus familiaris; conditions: in vivo; how it was run: as §4
[28] = Oral bioavailability in cynomolgus monkey at 2 mg/kg; type: ADME, organism-based, Macaca fascicularis; conditions: in vivo
How it was run: (§8)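 Male cynomolgus monkeys were dosed at 1 mg/kg IV and 2 mg/kg PO.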

[29] = Volume of distribution at steady state in cynomolgus monkey at 1 mg/kg, iv; type: ADME, organism-based, Macaca fascicularis; set-up: dose 1 mg/kg, route intravenous; conditions: in vivo, read-out: Vdss; how it was run: as §8
[30] = Dissociation constant, pKa of the compound; type: physicochemical
[31] = Drug uptake in tumor in nu/nu mouse xenografted with human A2780 cells at 60 mg/kg, po; type: ADME, organism-based, Neoplasm; set-up: dose 60 mg/kg, route oral; conditions: in vivo, read-out: Drug uptake; how it was run: as §5
[32] = Volume of distribution at steady state in CD1 mouse at 5 mg/kg, iv; type: ADME, organism-based; set-up: dose 5 mg/kg, route intravenous; conditions: in vivo, read-out: Vdss; how it was run: as §7
[33] = Half life in cynomolgus monkey at 1 mg/kg, iv; type: ADME, organism-based, Macaca fascicularis; set-up: dose 1 mg/kg, route intravenous; conditions: in vivo; how it was run: as §2
[34] = Clearance in CD rat at 5 mg/kg, iv; type: ADME, organism-based; set-up: dose 5 mg/kg, route intravenous; conditions: in vivo; how it was run: as §2

Nc1ncc(-c2cc(Nc3cnc4ccccc4c3)nc(N3CCOCC3)n2)c(C(F)(F)F)n1
Vd [1]: 2.8 L/kg
clearance [2]: 11 mL/min/kg
AUC [3]: 26 µM·h

Nc1ncc(-c2cc(N3CCOCC3)nc(N3CCOCC3)n2)c(C(F)(F)F)n1
bioavailability [4]: 83%
microsomal CLint [5]: ≤ 9 µL/min/mg
microsomal CLint [6]: ≤ 9 µL/min/mg
Vd [1]: 2.1 L/kg
clearance [2]: 11 mL/min/kg
AUC [3]: 62 µM·h
solubility [7]: 61 µM (≈ 25.1 µg/mL)

Nc1ncc(-c2cc(N3CCOCC3)nc(N3CCOCC3)n2)c(N)n1
microsomal CLint [5]: ≤ 9 µL/min/mg
AUC [8]: 64 µM·h
microsomal CLint [6]: ≤ 9 µL/min/mg
Vd [1]: 4.5 L/kg
bioavailability [9]: 68%
clearance [2]: 9 mL/min/kg
solubility [7]: 8 µM (≈ 2.87 µg/mL)

Nc1cc(Cl)c(-c2cc(N3CCOCC3)nc(N3CCOCC3)n2)cn1
bioavailability [4]: 69%
microsomal CLint [5]: ≤ 9 µL/min/mg
microsomal CLint [6]: ≤ 9 µL/min/mg
Vd [1]: 1.11 L/kg
clearance [2]: 22 mL/min/kg
AUC [3]: 29 µM·h
solubility [7]: 45 µM (≈ 17 µg/mL)

Nc1cc(C(F)(F)F)c(-c2cc(Nc3cnc4ccccc4c3)nc(N3CCOCC3)n2)cn1
Papp A→B [10]: 1.56 ×10⁻⁶ cm/s
Vd [1]: 2.6 L/kg
solubility [11]: 0.3 µg/mL (≈ 0.642 µM)
Papp B→A [12]: 2.15 ×10⁻⁶ cm/s
clearance [2]: 8 mL/min/kg
AUC [3]: 114 µM·h

Nc1ncc(-c2cc(N3CCOCC3)nc(N3CCOCC3)n2)c(=O)[nH]1
bioavailability [4]: 56%
microsomal CLint [5]: ≤ 9 µL/min/mg
microsomal CLint [6]: ≤ 9 µL/min/mg
Vd [1]: 2.8 L/kg
clearance [2]: 24 mL/min/kg
AUC [3]: 24 µM·h
solubility [7]: 22 µM (≈ 7.91 µg/mL)

Nc1cc(C(F)(F)F)c(-c2cc(N3CCOCC3)nc(N3CCOCC3)n2)cn1 [BUPARLISIB]
half-life [13]: 6.6 h
clearance [14]: 7.3 mL/min/kg
concentration [15]: 2000 nM
bioavailability [4]: 50%
microsomal CLint [5]: ≤ 9 µL/min/mg
Vd [16]: 3.1 L/kg
concentration [17]: 2000 nM
logD [18]: 2.9
half-life [19]: 11 h
concentration [20]: 2000 nM
clearance [21]: 11 mL/min/kg
half-life [22]: 1.6 h
Vd [23]: 3.1 L/kg
microsomal CLint [6]: ≤ 9 µL/min/mg
bioavailability [24]: 50%
clearance [25]: 13 mL/min/kg
bioavailability [26]: 71%
bioavailability [27]: > 100%
Vd [1]: 3.1 L/kg
bioavailability [28]: 44%
Vd [29]: 3.1 L/kg
pKa [30]: 5.1
concentration [31]: 2000 nM
clearance [2]: 3 mL/min/kg
Vd [32]: 1.4 L/kg
half-life [33]: 3.6 h
clearance [34]: 3 mL/min/kg
AUC [3]: 178 µM·h
solubility [7]: 132 µM (≈ 54.2 µg/mL)

Nc1ncc(-c2cc(Nc3cnc4ccccc4c3)nc(N3CCOCC3)n2)cn1
AUC [3]: 7 µM·h

N#Cc1cc(N)ncc1-c1cc(N2CCOCC2)nc(N2CCOCC2)n1
bioavailability [4]: 98%
microsomal CLint [5]: ≤ 9 µL/min/mg
microsomal CLint [6]: ≤ 9 µL/min/mg
Vd [1]: 1.6 L/kg
clearance [2]: 11 mL/min/kg
AUC [3]: 86 µM·h
solubility [7]: 11 µM (≈ 4.04 µg/mL)

Nc1ncc(-c2cc(N3CCOCC3)nc(N3CCOCC3)n2)cn1
microsomal CLint [5]: ≤ 9 µL/min/mg
microsomal CLint [6]: ≤ 9 µL/min/mg
solubility [7]: 25 µM (≈ 8.58 µg/mL)

— ChEMBL document CHEMBL2016472, “Identification of NVP-BKM120 as a Potent, Selective, Orally Bioavailable Class I PI3 Kinase Inhibitor for Treating Cancer” (ACS Med Chem Lett, 2011)
